Shown are actives, neighbours in structure and some others; about 6.7% of the full set was active somewhere.
CHOP inh: inhibitors of CHOP induction in ER stress response; AID 2732; inhibition, % at 10 µM; actives 3.8% (n = 220,000); CHO-K1 CHOP-promoter luciferase, tunicamycin-induced, 15-18 h;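 active means compounds that reduced the stress-induced luciferase reporter signal by more than about 70% of percent inhibition, limit read from the data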;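 further: 0% = tunicamycin plus vehicle and 100% = wells without tunicamycin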
T cruzi inh: T. cruzi replication inhibition; T. cruzi beta-gal in NIH3T3, luminescence, 90 h; inhibition, % (no concentration beside the values); actives 1.4% (n = 300,000); AID 1885;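 active means mean inhibition across valid replicates above about 55%, limit read from the data; inconclusive means mean below that limit but half or more replicates reach it; inactive means mean below it, under half of replicates reach it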;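 further: signal also drops with host cell toxicity which is not excluded here; 0% = plate median of DMSO wells and 100% = zero luminescence signal; higher percent means less beta-gal luminescence so fewer parasites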
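assay system = mouse NIH/3T3 fibroblasts infected with β-gal-expressing T. cruzi Tulahuen C4 | input = 5,000 NIH/3T3 host cells per well | buffer or medium = DMEM plus 2% FBS | timing = 3 h host attachment, then at least 90 h co-culture | measured by = GalScreen luminescence, 60 min | evaluation = luminescence reflecting intracellular parasite burden, expressed as percent inhibition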
CSC inhib: blocks cancer stem cells. cancer stem cell-like cells viability, luminescence. inhibition, % at 7.5 µM. actives 1.1% (n = 300,000). AID 2717; in the data active means inhibition above about 75%; inconclusive means no clear call, values can overlap the other calls; tested in HMLE shEcad cells
NR3A LBD binder: modulators (binders) of human NR3A ligand-binding domain; NR3A LBD differential scanning fluorimetry, Tm shift; 0% = protein alone, 100% = glycine-bound protein; Tm shift relative to glycine control, % at 25 µM; actives 2.5% (n = 340,000); AID 1259313;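 active means melting temperature shift of at least 10% of the positive control shift, at one fixed dose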
Beta apoptosis: beta cell apoptosis inhibition | INS-1E cytokine-induced death, ATP luminescence, 48 h; percent of positive-control rescue, neutral wells zero | protection from apoptosis, % (concentration not given with the values) | actives 0.8% (n = 300,000) | AID 435005;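 active means Every replicate reaches about 75%, or at least half do and their mean reaches it too, limit read from the data; inconclusive means At least half of replicates reach the limit but their mean does not; inactive means Under half of replicates reach the limit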;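 further: 0% = cytokine-treated negative control wells and 100% = positive control rescue; higher means more ATP so stronger rescue from cytokine killing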
PREPL inhibitor: human PREPL enzyme inhibition; actives 0.68% (n = 320,000); recombinant PREPL, fluorescence polarization activity-based probe; inhibition, % at 5.96 µM; Q4J6C6; in the data active means inhibition above about 43%;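 further: 0% = enzyme with DMSO and 100% = wells lacking enzyme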
Target sequence (Q4J6C6 whole entry, looked up): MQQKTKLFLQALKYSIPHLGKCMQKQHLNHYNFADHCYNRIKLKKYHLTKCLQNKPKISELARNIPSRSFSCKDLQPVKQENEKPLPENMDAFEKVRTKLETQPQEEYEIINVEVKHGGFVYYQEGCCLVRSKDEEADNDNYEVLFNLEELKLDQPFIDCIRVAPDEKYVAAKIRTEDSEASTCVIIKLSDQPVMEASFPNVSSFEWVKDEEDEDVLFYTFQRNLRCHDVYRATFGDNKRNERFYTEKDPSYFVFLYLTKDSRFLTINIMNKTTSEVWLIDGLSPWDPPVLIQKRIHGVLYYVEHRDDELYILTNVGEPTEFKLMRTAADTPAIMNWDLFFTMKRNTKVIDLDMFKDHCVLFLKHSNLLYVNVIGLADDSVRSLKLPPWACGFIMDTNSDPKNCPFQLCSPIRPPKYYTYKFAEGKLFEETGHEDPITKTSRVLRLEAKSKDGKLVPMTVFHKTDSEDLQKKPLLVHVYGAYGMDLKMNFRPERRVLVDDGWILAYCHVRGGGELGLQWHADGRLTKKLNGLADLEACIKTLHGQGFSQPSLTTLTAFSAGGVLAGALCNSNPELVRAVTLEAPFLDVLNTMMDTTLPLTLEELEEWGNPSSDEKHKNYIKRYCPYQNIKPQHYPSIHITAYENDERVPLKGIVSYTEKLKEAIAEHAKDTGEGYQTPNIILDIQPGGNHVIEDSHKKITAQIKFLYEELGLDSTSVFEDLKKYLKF
* hit, by the source's call; ? = inconclusive; · = not tested or not shown.

SMILES	CHOP inh	T cruzi inh	CSC inhib	NR3A LBD binder	Beta apoptosis	PREPL inhibitor
CC(=O)Nc1ccc(S(=O)(=O)N(Cc2cccnc2)Cc2cc3ccc(C)cc3[nH]c2=O)cc1	·	-25	-5	0	·	4
Fc1ccc(Nc2c3c(nc4ccccc24)CCC3)cc1	12	58*	·	0	·	16
O=C(COC(=O)/C=C/c1ccc(Cl)cc1)NCCC1=CCCCC1	78*	-14	6	0	-2	16
CN1CCN(CCCc2c3c(cc4c2CCC4)CCC3)CC1	4	62*	-1	4	-2	-12
CCOC(=O)c1c(NC(=O)Cn2cnc([N+](=O)[O-])n2)sc2c1CCCC2	75*	64*	13	-7	0	2
CCCCN(C(=O)c1ccc(NC2CC2)c([N+](=O)[O-])c1)c1c(N)n(CC(C)C)c(=O)[nH]c1=O	·	·	-17	4	-7	12
Cc1ccc(NC(=O)CCSc2nnnn2-c2ccc3c(c2)OCO3)cc1C	73*	16	-7	-20	-2	-47
Cc1cccc(C(=O)Nc2ccc(S(=O)(=O)Nc3nc(C)cc(C)n3)cc2)c1	·	-7	-10	13*	1	11
Cc1ccccc1NC(=O)C(=O)N/N=C/c1cccc(Br)c1	-11	7	2	34*	·	10
Cc1cc(NC(=NC2CC2)c2ccccc2F)n(-c2ccccc2)n1	-4	-1	-3	-1	-5	3
CCn1c(=S)sc2c(=O)n(CC(=O)Nc3ccc(OC)c(Cl)c3)c(C)nc21	·	-4	0	12*	-5	-7
COC(=O)c1ccc2c(=O)[nH]c(CSc3nc(-c4ccc(F)cc4)cs3)nc2c1	10	-11	·	2	·	-13
O=C(N/N=C/c1ccc([N+](=O)[O-])s1)C(O)c1ccccc1 (centres undefined)	49	77*	3	-1	94*	1
NC(=O)c1sc2nc(N3CCCCC3)c3c(c2c1N)CCCC3	92*	3	-16	0	-5	11
CCC(C)Sc1ccc(-c2nc3ccc(C)cn3c2NC2CCCCC2)cc1 (centres undefined)	·	72*	49	-8	40	10
CCNc1nc(NCC)nc(NS(=O)(=O)c2ccc(N)cc2)n1	·	-5	-3	0	-12	-2
C[C@H]1CC[C@H]2C(=O)N3[C@H](c4ccccc4Br)[C@@H](C)CC[C@H]3C(=O)N2[C@@H]1c1ccccc1Br	85*	45	54	·	110*	22
CC(C(=O)Nc1cccc(C#N)c1)N(C)CCOc1ccccc1 (centres undefined)	·	12	9	2	2	-3
COc1ccc(Cl)cc1NC(=O)c1nnn(CC(=O)Nc2ccc3c(c2)OCO3)c1N	·	9	-14	20*	·	-9
O=C(O)c1ccccc1-n1c(-c2ccccc2)cc2c1CCCC2=O	6	-6	-7	1	4	0
COc1ccc(NC(=O)Nc2cccc3c2O[C@H](CN(C)S(C)(=O)=O)[C@@H](C)CN([C@H](C)CO)C3=O)cc1	·	·	·	2	-7	19
C=CCn1c(SCc2ccc(C(=O)O)cc2)nc2sc(C)c(C)c2c1=O	19	-2	4	-5	-1	-2
Cc1ccc(CN2CCN(Cc3nc4c(s3)CCCC4)CC2CCO)cc1 (centres undefined)	7	56*	10	0	-1	2
COc1ccc(Nc2cc(Nc3cc(OC)c(OC)c(OC)c3)ncn2)cc1	·	-2	35	14*	10	28
CCOC(=O)c1c(NC(=O)COC(=O)Cn2cnc3ccccc32)sc2c1CCC(C)C2 (centres undefined)	72*	·	-6	-8	0	-1
SMILES	CHOP inh	T cruzi inh	CSC inhib	NR3A LBD binder	Beta apoptosis	PREPL inhibitor
CS(=O)(=O)N1CCc2cc(-c3csc(NC(=O)C(c4ccccc4)c4ccccc4)n3)ccc21	41	61*	9	1	9	1
CN(C)S(=O)(=O)c1ccc(Cl)c(C(=O)NC2CCCCCCC2)c1	·	-6	·	0	-3	18
Cc1nc(NC(=O)COc2ccccc2)sc1C(=O)Nc1cccc(Cl)c1	-4	-2	2	7	5	2
CC(=O)C(=Cc1ccc(C(=O)O)cc1)C(C)=O	-9	4	-11	-2	·	6
O=C1C2ON(c3ccccc3)C(c3ccccc3F)C2C(=O)N1c1ccccc1 (centres undefined)	80*	-12	-2	-14	-5	-5
O=C(C[n+]1cccc2ccccc21)c1ccc(Br)cc1	·	8	-1	0	-1	3
COc1ccc(C2=NOC(Cn3nc(-c4ccccc4)cc3C(=O)NCc3ccccc3OC)C2)cc1 (centres undefined)	·	·	·	25*	12	2
O=C(NCC1COc2ccccc2O1)c1ccccc1 (centres undefined)	26	13	-3	1	-5	-2
CCNc1ccc(C(=O)NN=C2CCCC2)cc1[N+](=O)[O-]	38	2	-11	-1	-1	21
Cc1c(C(=O)NNC(=S)NCc2ccc(Cl)cc2)oc2ccccc12	·	-33	19	9	5	6
O=c1c(O)c(-c2ccc(O)cc2O)oc2cc(O)cc(O)c12	31	·	·	·	·	·
Cc1ccc2nc(Cl)c3nnnn3c2c1	105*	44	?	1	-15	18
CN1CCN(C(c2ccc(F)cc2)c2ccc3cccnc3c2O)CC1 (centres undefined)	·	·	·	5	·	·
C[N+]1(CC(O)COCC2COc3ccccc3O2)CCOCC1 (centres undefined)	8	-10	-17	1	2	8
CN1CCN(C(=S)NC(=O)/C=C/c2ccccc2Cl)CC1	-7	6	·	-3	-1	2
Cc1ccc(CNC(=S)Nc2ccc(C)c([N+](=O)[O-])c2)cc1	49	-4	·	11*	-4	-14
C/C(=N/NC(=O)c1ccncc1)c1c[nH]c2ccccc12	6	-19	-2	4	-2	-3
COc1ccc(/C=C2\CN(Cc3ccccc3)C/C(=C\c3ccc(OC)c(O)c3)C2=O)cc1O	·	7	119*	3	104*	23
CC(/C=N/NC(=O)c1cc(C(C)C)[nH]n1)=C\c1ccccc1	20	-17	14	-7	3	5

Compound activity deposited in PubChem BioAssay by several laboratories.
